Our source for the cytotoxicity values is ChEMBL document CHEMBL4513216, “Probing the Open Global Health Chemical Diversity Library for Multistage-Active Starting Points for Next-Generation Antimalarials” (ACS Infect Dis, 2020).

The data set can be described thus: Toxicity liver stage against HepG2, at 10uM. In kind it is cell-based. Also noted: test concentration 10 uM, cell line HepG2-A16-CD81EGFP. The conditions noted are these: human, HepG2-A16-CD81EGFP cells; read-out: INHIBITION
The procedure, abridged: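 Uninfected HepG2-A16-CD81EGFP cells, 3 × 10^3 per well, 1536-well, plated on prespotted compound at 10 μM final, parasite-free screening media added to match infected plates; puromycin 10 μM positive, DMSO 0.5% negative; run in parallel with 48 h PbLuc assay at 37 °C, 5% CO2; viability by CellTiter-Glo luminescence, normalized to controls.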
With `COCCN(CCOC)Cc1c(C)nc2ccccc2c1O`, the cytotoxicity at 10 µM was determined as 2.08%.

On to `CC(C)(C)C(=O)NC[C@H]1Cn2c(-c3ccccc3)cnc2CO1`, for which the cytotoxicity at 10 µM was -3.69%.

Consider `CN1CCN(C(=O)c2cc3occc3n2Cc2ccccc2F)CC1`, for which the cytotoxicity at 10 µM was determined as 1.14%.

Consider `Cc1n[nH]c2nc(-c3ccccc3O)cc(C(=O)O)c12`, for which the cytotoxicity at 10 µM is -1.55%.

For `COC(=O)c1ccc(C2SCC(=O)Nc3c2cnn3C2CCCC2)cc1` (configuration not stated), the cytotoxicity at 10 µM amounted to 1.9%.

As to `Cc1cnc2n(c1=O)C(CC(=O)NCc1ccccc1Cl)CS2` (configuration not stated), the cytotoxicity at 10 µM is -7.86%.

Turning to `COc1ccc(C(=O)NCC(c2cccn2C)N2CCN(C)CC2)cc1` (configuration not stated), the cytotoxicity at 10 µM amounted to 8.19%.

For the compound `O=C(O)c1ncccc1N1CCCCC1`, the cytotoxicity at 10 µM is 4.19%.

As to `CC(C)N(C)[C@@H]1CCN(Cc2ccco2)[C@H]1Cc1ccccc1`, the cytotoxicity at 10 µM was -7.92%.

With `Cc1occc1C(=O)N1C[C@@H]2CN(S(C)(=O)=O)CCO[C@@H]2C1`, the cytotoxicity at 10 µM is -2.63%.

For `Cc1c(C)n(CC(O)CN2CCC(O)CC2)c2c(Cl)cccc12` (configuration not stated), the cytotoxicity at 10 µM was -13.9%.

`Cc1noc([C@@H]2C[C@H]3OCC[C@H]3N(S(C)(=O)=O)C2)n1`: the cytotoxicity at 10 µM is -9.67%.

As to `CC(C)CNC(=O)c1nn(C)c(NC(=O)Cc2ccccc2)c1F`, the cytotoxicity at 10 µM was -3.22%.

For the compound `CCn1cc(NC(=O)C(C)n2ncc(Cl)c2C)c(C(=O)OC)n1` (configuration not stated), the cytotoxicity at 10 µM amounted to 7.19%.

With `Cc1cc(O)n(-c2ccc3nnc(C)n3n2)n1`, the cytotoxicity at 10 µM came to 9.24%.

For the compound `CC(=O)N[C@H]1CCO[C@@H](c2cccc(NC(=O)c3cccc(F)c3)c2)C1`, the cytotoxicity at 10 µM worked out at 8.75%.

Take `CC(C)N1CCCC1c1cc(CCO)[nH]n1` (configuration not stated): the cytotoxicity at 10 µM is 0.895%.

With `Cc1ccc(S(=O)(=O)N[C@H](CO)C(C)C)cc1N(C)C`, the cytotoxicity at 10 µM was -5.53%.

Consider `NC(=O)CNC(c1ccccc1)c1ccccc1`, for which the cytotoxicity at 10 µM was -10.5%.

`Cc1cc(NC(=O)CNC2CCc3ncnn3C2)on1` (configuration not stated): the cytotoxicity at 10 µM was found to be 6.47%.

Turning to `CNC(=O)N1CCOC(C)(c2cnn(C)c2)C1` (configuration not stated), the cytotoxicity at 10 µM was -0.717%.

Take `Cc1nnc(N2CCc3cnc(C(C)C)nc3C2)c(C#N)c1C`: the cytotoxicity at 10 µM is -143%.

As to `CCCNC(=O)CCC(=O)Nc1cc2sc(C)nc2cc1OC`, the cytotoxicity at 10 µM was determined as 4.55%.

Regarding `COc1ccc(OC)c(CCC(=O)Nc2cc(C)n[nH]2)c1`, the cytotoxicity at 10 µM was 7.3%.

`CC(NCc1ccccc1CN1CCCC1=O)c1ccc(C#N)cc1` (configuration not stated): the cytotoxicity at 10 µM was 3.09%.

On to `Cc1ccc(CN2CCOC(C)(c3cnn(C)c3)C2)cc1` (configuration not stated), for which the cytotoxicity at 10 µM was -4.16%.

For `N#Cc1ccc(SCCOCCO)c(Cl)c1`, the cytotoxicity at 10 µM was determined as 2.68%.

In the case of `CCOc1ccnc(N2CCN(CCOC)CC2)n1`, the cytotoxicity at 10 µM was 4.49%.

Regarding `CN1CCN(CC(NCc2cccc(O)c2)c2ccccc2)CC1` (configuration not stated), the cytotoxicity at 10 µM is -3.89%.

In the case of `Cc1cc(C)n(-c2cncc(NCCC(=O)NC(C)C)n2)n1`, the cytotoxicity at 10 µM is 1.06%.

`COCCn1nc(C(=O)N(C)Cc2cccnc2)ccc1=O`: the cytotoxicity at 10 µM is -144%.

On to `Cc1cc(N)nc(SC2CCN(c3ccccc3)C2=O)n1` (configuration not stated), for which the cytotoxicity at 10 µM was -0.572%.

For the compound `Cc1ccc2c(c1)CCCN2C(=O)c1cncc(Br)c1`, the cytotoxicity at 10 µM was -8.79%.

For `N#Cc1c(Cl)nsc1N1CCN(CC2CCCCC2)CC1`, the cytotoxicity at 10 µM is -8.67%.

Regarding `O=C(Cn1cc(-n2cccc2)cn1)NCC(F)(F)F`, the cytotoxicity at 10 µM is 16%.

Regarding `COc1ccc(C(=O)NS(=O)(=O)c2cncc(Br)c2)cc1OC`, the cytotoxicity at 10 µM was determined as 4.36%.

Take `CC(=O)N1CCOC(Cc2cccc(C(F)(F)F)c2)C1` (configuration not stated): the cytotoxicity at 10 µM is -6.64%.

Consider `Cn1nccc1C(=O)N1CCCC1c1ccc(C(=O)N2CCOCC2)s1` (configuration not stated), for which the cytotoxicity at 10 µM was -145%.

Take `CC(C)CN1CC2(CCN(C(=O)C(O)c3ccccc3Cl)CC2)CC1=O` (configuration not stated): the cytotoxicity at 10 µM is 6.89%.

For `COc1ccc(-c2cc(C3CCOC3)c(C#N)c(N)n2)cn1` (configuration not stated), the cytotoxicity at 10 µM amounted to 10.2%.

For the compound `Cc1c(CNCCCOc2cccnc2)c2ccccc2n1CC(N)=O`, the cytotoxicity at 10 µM was -145%.

Turning to `O=c1[nH]c2cc3c(cc2cc1CN1CCCC1c1ccccn1)OCO3` (configuration not stated), the cytotoxicity at 10 µM is -4.5%.

For `CCn1c(C)nnc1SCCn1cc(-c2ncc[nH]2)nn1`, the cytotoxicity at 10 µM is -6.99%.

`CCOCC(=O)N1Cc2cnc(-c3ccccc3)nc2C1`: the cytotoxicity at 10 µM was -1.08%.

As for `CN(CCC1CCCCO1)c1nncc(-c2ccccc2)n1` (configuration not stated), the cytotoxicity at 10 µM stood at 1.37%.

As to `CCCN1CCN(Cc2cc3cc(OCC)ccc3[nH]c2=O)CC1`, the cytotoxicity at 10 µM was -9.91%.

As for `Cc1ccc(Cl)c(CN2CCC3(CC2)C(C(=O)O)CC(=O)N3C)c1F` (configuration not stated), the cytotoxicity at 10 µM is 2.64%.

In the case of `CCOCCn1c(=O)n(CCC=C(C)C)c2cc(C(=O)O)cnc21`, the cytotoxicity at 10 µM is -2.85%.

Turning to `CC(C)N1CCCC2(CCN(C(=O)CCCn3ccnc3)C2)C1=O` (configuration not stated), the cytotoxicity at 10 µM is -6.43%.

In the case of `Cc1[nH]c(=O)[nH]c(=O)c1CN1CCCC(CCc2c(F)cccc2F)C1` (configuration not stated), the cytotoxicity at 10 µM is -7.32%.

In the case of `COc1ccc2c(c1)CCN(CCC(=O)NC1CCCCC1)CC2`, the cytotoxicity at 10 µM is -11.4%.

As to `CN(C)c1nc2c(c(=O)[nH]1)CCN(C(=O)c1cccc3nccnc13)C2`, the cytotoxicity at 10 µM was -10.7%.

Turning to `CNc1cncc(C2CCCN2C(=O)c2ccc3oc(C)cc3c2)n1` (configuration not stated), the cytotoxicity at 10 µM is 4.52%.

On to `CS(=O)(=O)NCCC(=O)Nc1cnn(-c2ccccc2Cl)c1`, for which the cytotoxicity at 10 µM was -0.0414%.

For the compound `O=C(CN1CCCC1c1noc(C2CC2)n1)NCCc1ccsc1` (configuration not stated), the cytotoxicity at 10 µM was determined as 2.82%.

As to `CC(C)c1nnc2n1CCN(C(=O)c1cc(Cl)c[nH]1)C2`, the cytotoxicity at 10 µM was -11.4%.

For `Cc1ccc(C(=O)N2CCCN(Cc3cccs3)CC2)n1C`, the cytotoxicity at 10 µM was -0.926%.

Consider `CN(Cc1ccsc1)C(=O)c1ccc2c(c1)NC(=O)CO2`, for which the cytotoxicity at 10 µM was -12.8%.

Regarding `CCc1nc2n(n1)CC(NCCC(=O)Nc1cc(C)on1)CC2` (configuration not stated), the cytotoxicity at 10 µM was -10%.

Regarding `N#Cc1ccc(OCC(O)CN2CCC(c3ccn[nH]3)CC2)cc1` (configuration not stated), the cytotoxicity at 10 µM is -3.33%.

For `COCCN1CCN(Cc2cccc(C(=O)N(C)C)c2)CC1`, the cytotoxicity at 10 µM is -6.79%.

Consider `O=C(CN1CCCC(Cn2cncn2)C1)NCCCc1ccccc1` (configuration not stated), for which the cytotoxicity at 10 µM was -10.7%.

Consider `Cc1ccccc1-c1noc(CN2CCc3nn(C)c(=O)cc3C2)n1`, for which the cytotoxicity at 10 µM is -12.5%.

In the case of `N#CCc1ccc(OCC(=O)N2CCCC(n3cccn3)C2)cc1` (configuration not stated), the cytotoxicity at 10 µM is -4%.

Take `Cc1noc(C(C)C)c1C(=O)NCC(c1ccsc1)N(C)C` (configuration not stated): the cytotoxicity at 10 µM was -5.18%.

With `CCS(=O)(=O)N(C)CC(=O)Nc1ccc(Br)cn1`, the cytotoxicity at 10 µM was -0.0481%.

Consider `Cc1cc(NC(=O)CN2CCCC2c2noc(C(C)C)n2)n(C)n1` (configuration not stated), for which the cytotoxicity at 10 µM stood at 4.64%.

On to `O=C(c1cc(F)ccc1F)C1CCN(C(=O)c2ccccn2)CC1`, for which the cytotoxicity at 10 µM was determined as 2.6%.

Regarding `Cc1ccc(N2CCC3(CC2)COCCN(c2nccs2)C3)nn1`, the cytotoxicity at 10 µM is -107%.

Consider `CCO[C@H]1CN(CC2CC2)[C@@H]2CCCO[C@H]12`, for which the cytotoxicity at 10 µM is -105%.

With `c1ccc(-c2ccc3nc(C4CCN(CC5CC5)CC4)nn3c2)cc1`, the cytotoxicity at 10 µM is -7.32%.

For `CN(C)CCNC(=O)[C@H]1C[C@H]2CN(C(=O)NC3CCCC3)C[C@@H]1O2`, the cytotoxicity at 10 µM was -4.2%.
